Experimental data taken from PMC3498903 (Journal of medicinal chemistry, 2012).
Entries after “also recorded” stand apart in the source; their conditions may differ. Counter-ions that a name gives are not always drawn. Like-named read-outs stand apart in the source and are kept apart here.

Key:
HFF cells = experiment: In vitro toxicity assay on HFF host cells; type: cell-based, human; conditions: HFF used as host cells in the parasite assay
mice = experiment: In vivo toxicity in uninfected mice dosed orally; conditions: for Day of Death: Challenge None, B7 mice; for toxic effects on oral dosing (survival, well-being criteria): gavage daily for nine days, 100mg/kg
[1] = test system: T. gondii TgGoatUS4 oocysts; experiment: Mouse model of T. gondii oocyst infection, TgGoatUS4 oocysts; type: in vivo, Toxoplasma gondii; conditions: 25 or 100 mg/kg, versus untreated infected mice
Method in brief: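 Mice, 5 per group, were challenged orally with TgGoatUS4 oocysts that had been sporulated in 2% sulfuric acid and neutralised with 3.3% NaOH. Test compound was given at 100 or 25 mg/kg as a 1 mL suspension by oral gavage in 1% DMSO/5% PEG 400/94% of 0.5% CMC. Controls were compound-only and untreated infected mice. Survival was observed daily, with tachyzoites sought in tissue smears.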

[2] = test system: THdhxgTRP tachyzoites transfected with pLK47; experiment: Insertional mutagenesis experiments: selection of resistant mutants; type: cell-based, Toxoplasma gondii; conditions: prolonged incubation (six weeks); data not shown
T. gondii tachyzoites = experiment: In vitro inhibition of T. gondii tachyzoites; type: cell-based, Toxoplasma gondii; conditions: for MIC50 / MIC90: T. gondii tachyzoites in vitro; for activity against T. gondii tachyzoites in words: in vitro, only MIC50 ≤ 1 μM considered active
[3] = test system: P. falciparum D6 (CDC/Sierra Leone); experiment: Malaria SYBR Green I-based fluorescence; type: cell-based; conditions: Plasmodium falciparum, D6, 72 h, read-out: D6 IC50
P. falciparum TM91-C235 = experiment: Malaria SYBR Green I-based fluorescence; type: cell-based, Plasmodium falciparum; conditions: for IC50: Plasmodium falciparum, 72 h; for efficacy against TM91-C235 compared with D6: comparison of IC50 values of the two strains
RH-YFP tachyzoites = experiment: Determination of static or cidal effects on RH-YFP tachyzoites; type: cell-based, Toxoplasma gondii; conditions: 1 μM; for static or cidal effect: Conditions A-D, growth assessed at days 11, 17, 25; for duration of treatment giving a cidal effect: compound removed after treatment
[4] = Hydrolytic stability on incubation in THF and buffer; conditions: mixture of THF and buffer (pH 7.4 or pH 8.5); data not shown
T. gondii Me-49 oocysts = experiment: Mouse model of T. gondii oocyst infection, ME49 oocysts; type: in vivo, Toxoplasma gondii; conditions: 25 or 100 mg/kg, versus untreated infected mice
Method in brief: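 […] female mice (~25 g), 5 per group. Each mouse received test compound at 100 or 25 mg/kg (2.5 or […], 1.0 mL) by oral gavage in 1% DMSO/5% PEG 400/94% of 0.5% CMC, with or without 100 acid-sporulated, NaOH-neutralised ME49 oocysts orally. Controls were compound-only and oocyst-only groups. Mice were observed daily for survival. Infection was confirmed by tachyzoites in tissue smears.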

2-((2,4-bis(trifluoromethyl)phenyl)carbamoyl)-4-chlorophenyl(2-hydrazinyl-2-oxoethyl) (methyl)carbamate hydrochloride [Compound 14b]
Toxicity (HFF cells): >1000 nM | Day of Death (mice; 25 mg/kg oral gavage): None | Day of Death (mice; 100 mg/kg oral gavage): None | toxic effects on oral dosing (survival, well-being criteria) (mice): all mice were alive and appeared healthy | increased survival [1]: 1 days | growth of insertional mutant parasites in the presence of compound [2]: No parasite growth

5-chloro-2-hydroxy-N-(3,4,5-trimethoxyphenyl)benzamide [Compound 3q]
MIC50 (T. gondii tachyzoites): >1 µM | MIC90 (T. gondii tachyzoites): >1 µM | activity against T. gondii tachyzoites in words (T. gondii tachyzoites): devoid of activity; also recorded: inactive

5-chloro-2-hydroxy-N-(5-methoxy-2-methylphenyl)benzamide [Compound 3x]
MIC50 (T. gondii tachyzoites): >1 µM | MIC90 (T. gondii tachyzoites): >1 µM

5-chloro-N-(3-cyano-4-fluorophenyl)-2-hydroxybenzamide [Compound 3t]
MIC50 (T. gondii tachyzoites): >1 µM | MIC90 (T. gondii tachyzoites): >1 µM

CCN(CC)CCCC(C)Nc1ccnc2cc(Cl)ccc12 (stereo not drawn) [Chloroquine, reference compound]
IC50 [3]: 0.007 µM | IC50 (P. falciparum TM91-C235; read-out: C235 IC50): 0.089 µM

CC(C)(C)c1cccc(NC(=O)c2cc(Cl)ccc2O)c1 [Compound 3i, N-(3-tert-butylphenyl)-5-chloro-2-hydroxybenzamide]
activity against T. gondii tachyzoites in words (T. gondii tachyzoites): much more active than 3l | Toxicity (HFF cells): >1000 nM | IC50 (P. falciparum TM91-C235; read-out: C235 IC50, multi-drug resistant strain TM91-C235, 72 hours): > 6.5 µM | efficacy against TM91-C235 compared with D6 (P. falciparum TM91-C235): two-fold higher IC50 | static or cidal effect (RH-YFP tachyzoites): parasitostatic; also recorded: static effect | growth of insertional mutant parasites in the presence of compound [2]: No parasite growth

O=C(Nc1cc(C(F)(F)F)cc(C(F)(F)F)c1)c1cc(Cl)ccc1O [Compound 3j]
activity against T. gondii tachyzoites in words (T. gondii tachyzoites): promising activity | Toxicity (HFF cells): >1000 nM | efficacy against TM91-C235 compared with D6 (P. falciparum TM91-C235): equally effective | static or cidal effect (RH-YFP tachyzoites): parasitocidal; also recorded: cidal | duration of treatment giving a cidal effect (RH-YFP tachyzoites): cidal effect after four days of treatment | growth of insertional mutant parasites in the presence of compound [2]: No parasite growth

O=C(Nc1ccc([N+](=O)[O-])cc1Cl)c1ccccc1O [Compound 3k, N-(2-chloro-4-nitrophenyl)-2-hydroxybenzamide]
activity against T. gondii tachyzoites in words (T. gondii tachyzoites): eliminated activity altogether

COc1ccc(NC(=O)c2cc(Cl)ccc2O)cc1OC [Compound 3v, 5-chloro-N-(3,4-dimethoxyphenyl)-2-hydroxybenzamide]
activity against T. gondii tachyzoites in words (T. gondii tachyzoites): devoid of activity

O=C(Nc1cccc(OC(F)F)c1)c1cc(Cl)ccc1O [Compound 3z, 5-chloro-N-(3-(difluoromethoxy)phenyl)-2-hydroxybenzamide]
MIC50 (T. gondii tachyzoites): >1 µM | MIC90 (T. gondii tachyzoites): >1 µM

Nc1ccc(NC(=O)c2cc(Cl)ccc2O)c(Cl)c1 [Compound 5, N-(4-amino-2-chlorophenyl)-5-chloro-2-hydroxybenzamide hydrochloride]
activity against T. gondii tachyzoites in words (T. gondii tachyzoites): all activity was lost; also recorded: destroyed

O=C(Oc1ccc(Cl)cc1C(=O)Nc1ccc([N+](=O)[O-])cc1Cl)c1ccccc1 [Compound 7a, 4-chloro-2-((2-chloro-4-nitrophenyl)carbamoyl)phenyl benzoate]
activity against T. gondii tachyzoites in words (T. gondii tachyzoites): apparent increase in potency over 4 | Toxicity (HFF cells): >1000 nM | efficacy against TM91-C235 compared with D6 (P. falciparum TM91-C235): equally effective | static or cidal effect (RH-YFP tachyzoites): parasitocidal; also recorded: cidal | duration of treatment giving a cidal effect (RH-YFP tachyzoites): cidal effect after four days of treatment | growth of insertional mutant parasites in the presence of compound [2]: No parasite growth | stability against hydrolysis [4]: hydrolytically labile

COC(=O)[C@@H]1CCCN1C(=O)Oc1ccc(Cl)cc1C(=O)Nc1ccc([N+](=O)[O-])cc1Cl [Compound 7b, (S)-1-(4-chloro-2-((2-chloro-4-nitrophenyl)carbamoyl)phenyl) 2-methyl pyrrolidine-1,2-dicarboxylate]
stability against hydrolysis [4]: much more stable against hydrolysis

O=C(Nc1ccc([N+](=O)[O-])cc1Cl)c1cc(Cl)ccc1OC(=O)N1CCOCC1 [Compound 7c, 4-chloro-2-((2-chloro-4-nitrophenyl)carbamoyl)phenyl morpholine-4-carboxylate]
activity against T. gondii tachyzoites in words (T. gondii tachyzoites): devoid of activity | stability against hydrolysis [4]: much more stable against hydrolysis

CN1CCN(C(=O)Oc2ccc(Cl)cc2C(=O)Nc2ccc([N+](=O)[O-])cc2Cl)CC1 [Compound 7d, 4-chloro-2-((2-chloro-4-nitrophenyl)carbamoyl)phenyl 4-methylpiperazine-1-carboxylate]
activity against T. gondii tachyzoites in words (T. gondii tachyzoites): modest activity; also recorded: devoid of activity | stability against hydrolysis [4]: much more stable against hydrolysis

CN(CC(=O)NN)C(=O)Oc1ccc(Cl)cc1C(=O)Nc1ccc([N+](=O)[O-])cc1Cl.Cl [Compound 14a, 4-chloro-2-((2-chloro-4-nitrophenyl)carbamoyl)phenyl (2-hydrazinyl-2-oxoethyl)(methyl) carbamate hydrochloride]
Toxicity (HFF cells): >1000 nM | efficacy against TM91-C235 compared with D6 (P. falciparum TM91-C235): equally effective | static or cidal effect (RH-YFP tachyzoites): cidal | duration of treatment giving a cidal effect (RH-YFP tachyzoites): cidal effect after ten days of treatment | Day of Death (mice; 25 mg/kg oral gavage): None | Day of Death (mice; 100 mg/kg oral gavage): None | toxic effects on oral dosing (survival, well-being criteria) (mice): all mice were alive and appeared healthy | increased survival (T. gondii Me-49 oocysts): 1 days

N-(2,3-dihydrobenzo[b][1,4]dioxin-6-yl)-2-hydroxybenzamide [Compound 3ab]
MIC50 (T. gondii tachyzoites): >1 µM | MIC90 (T. gondii tachyzoites): >1 µM | activity against T. gondii tachyzoites in words (T. gondii tachyzoites): devoid of activity; also recorded: inactive

N-(2,4-dichlorophenyl)-5-chloro-2-hydroxybenzamide [Compound 3n]
activity against T. gondii tachyzoites in words (T. gondii tachyzoites): slight activity; also recorded: active

N-(2,4-difluorophenyl)-5-chloro-2-hydroxybenzamide [Compound 3o]
MIC50 (T. gondii tachyzoites): >1 µM | MIC90 (T. gondii tachyzoites): >1 µM | activity against T. gondii tachyzoites in words (T. gondii tachyzoites): inactive

N-(2-chloro-5-nitrophenyl)-5-methyl-2-hydroxybenzamide [Compound 3m]
activity against T. gondii tachyzoites in words (T. gondii tachyzoites): decreased potency; also recorded: inactive; also recorded: about one-half as active as 4
